Reference: ChEMBL document CHEMBL1153868, “Novel 8-deaza-5,6,7,8-tetrahydroaminopterin derivatives as dihydrofolate inhibitor: design, synthesis and antifolate activity” (Eur J Med Chem, 2009)

Key:
[1] = tested on: BGC-823; test: Cytotoxicity against human BGC823 cells after 48 hrs; format: functional, cell-based; settings: BGC-823, 48 h
In short: (§1)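 Exponentially growing cells maintained in supplemented RPMI-1640 medium. Exposed to a range of compound concentrations for 48 h. Growth inhibition measured by MTT and SRB assays. IC50 reported as the mean of three independent experiments.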

[2] = tested on: HL-60; test: Cytotoxicity against human HL60 cells after 48 hrs; format: functional, cell-based; settings: HL-60, 48 h; in short: as §1
[3] = biological target: T1, Dihydrofolate reductase (Homo sapiens, UniProt P00374); test: Inhibition of human recombinant DHFR by spectrophotometry
T1 sequence (P00374 whole entry): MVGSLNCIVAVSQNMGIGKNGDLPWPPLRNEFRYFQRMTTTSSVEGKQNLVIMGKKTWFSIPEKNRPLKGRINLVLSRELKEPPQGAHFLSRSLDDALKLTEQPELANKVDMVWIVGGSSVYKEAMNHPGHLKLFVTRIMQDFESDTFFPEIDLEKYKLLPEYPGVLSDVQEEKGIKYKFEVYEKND

[4] = tested on: Bel-7402; test: Cytotoxicity against human Bel7402 cells after 48 hrs; format: functional, cell-based; settings: Bel-7402, 48 h; in short: as §1
[5] = tested on: HeLa; test: Cytotoxicity against human HeLa cells after 48 hrs; format: functional, cell-based; in short: as §1

C=CCN1c2c(N)nc(N)nc2CCC1CNc1ccc(C(=O)NC(CCC(=O)O)C(=O)O)cc1Br (centres undefined)
IC50 [1]: 6590 nM
IC50 [2]: 570 nM
IC50 [3]: 2370 nM
IC50 [4]: 1200 nM
IC50 [5]: 900 nM

C=CCN(CC1CCc2nc(N)nc(N)c2N1CC=C)c1ccc(C(=O)NC(CCC(=O)O)C(=O)O)cc1 (centres undefined)
IC50 [1]: 2430 nM
IC50 [2]: 1420 nM
IC50 [3]: 2150 nM
IC50 [4]: 7100 nM
IC50 [5]: 21700 nM

Nc1nc(N)c2c(n1)CCC(CNc1ccc(C(=O)NC(CCC(=O)O)C(=O)O)cc1)N2 (centres undefined)
IC50 [1]: 440 nM
IC50 [2]: 900 nM
IC50 [3]: 560 nM
IC50 [4]: 87900 nM
IC50 [5]: 960 nM

Nc1nc(N)c2c(n1)CCC(CNc1ccc(C(=O)NC(CCC(=O)O)C(=O)O)cc1Br)N2CC(Br)CBr (centres undefined)
IC50 [1]: 22600 nM
IC50 [2]: 48800 nM
IC50 [3]: 9340 nM
IC50 [4]: 257000 nM
IC50 [5]: 19400 nM

C=CCN1c2c(N)nc(N)nc2CCC1CNc1ccc(C(=O)NC(CCC(=O)O)C(=O)O)cc1 (centres undefined)
IC50 [1]: 5200 nM
IC50 [2]: 700 nM
IC50 [3]: 1410 nM
IC50 [4]: 42200 nM
IC50 [5]: 7850 nM

CN(Cc1cnc2nc(N)nc(N)c2n1)c1ccc(C(=O)N[C@@H](CCC(=O)O)C(=O)O)cc1 [METHOTREXATE]
IC50 [1]: 110 nM
IC50 [2]: 210 nM
IC50 [4]: 82300 nM
IC50 [5]: 100 nM
